This is a sample that favours compounds with a hit; in the whole collection about 1.2% have one here.
NSD2 inh = inhibitors of human histone methyltransferase NSD2. O96028. inhibition, % at 12.5 µM. hit rate 0.54% among 310,000. NSD2 peptide methylation, AlphaScreen, 120 min; in the data active = inhibition above about 50%
RAD54 inh = inhibitors of human RAD54 branch migration | AID 602329 | inhibition, % at 10.4 µM | hit rate 0.14% among 360,000 | Q92698 | RAD54 Holliday junction branch migration, FAM/BHQ fluorescence;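 active = mean normalized replicate activity at least 40 and at least half of replicates scoring 40 or more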;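 also: 0% = median of neutral control wells and 100% = median of positive control wells; inhibitors cause a drop in the FAM fluorescence signal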
FN deposit inh = fibronectin deposition inhibition; AH1F fibroblasts, Alexa488-fibronectin deposition fluorescence, overnight; inhibition, % at 12.6 µM; hit rate 0.086% among 350,000; AID 743247;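 active = mean inhibition across replicates of 30% or more, regardless of how many single replicates reach that level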;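 also: positive control wells lacked labelled fibronectin entirely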
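Assay system: AH1F fibroblast monolayer, labelled fibronectin deposition. Amount: 10000 cells per well. Also added: labelled fibronectin 24 nM. Compound: single-point pinned compound. Incubation: cell attachment 1 h, compound and FN exposure overnight. Detection: fluorescence after three HBSS washes, excitation 485 nm, emission 525 nm. Read-out: inhibition of fibronectin deposition signal.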
MLL AF4-AF9 inh = MLL-AF4/AF9 protein interaction inhibition. inhibition, % at 10 µM. hit rate 0.47% among 350,000. P42568. AlphaScreen, biotin-AF4 peptide binding to FLAG-AF9;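 active = every replicate reaching a set inhibition limit, whatever the replicate mean, cut at about 25% in these data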;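 also: 0% = plate neutral control median and 100% = total signal loss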
Glyco luc inh = N-linked glycosylation inhibition | D54 ERlucT glycosylation luciferase reporter, 24 h; percent of 100 nM tunicamycin response | reporter increase, % at 12.5 µM | hit rate 0.23% among 360,000;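 active = mean luciferase reporter signal, scaled so untreated is 0 and the glycosylation-blocking control 100, at or above a set limit in every replicate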;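 also: luciferase carries N-glycosylation sites so blocking glycosylation raises the light; 0% = median of neutral control wells and 100% = median of 100 nM tunicamycin wells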
RAD52 anneal inh = blocks human RAD52 DNA annealing | P43351 | recombinant RAD52 DNA annealing, FRET fluorescence | inhibition, % at 18.7 µM | hit rate 0.46% among 360,000 | AID 651710;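 active = every replicate showing at least 50% inhibition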
Target sequence (P43351 whole entry, looked up): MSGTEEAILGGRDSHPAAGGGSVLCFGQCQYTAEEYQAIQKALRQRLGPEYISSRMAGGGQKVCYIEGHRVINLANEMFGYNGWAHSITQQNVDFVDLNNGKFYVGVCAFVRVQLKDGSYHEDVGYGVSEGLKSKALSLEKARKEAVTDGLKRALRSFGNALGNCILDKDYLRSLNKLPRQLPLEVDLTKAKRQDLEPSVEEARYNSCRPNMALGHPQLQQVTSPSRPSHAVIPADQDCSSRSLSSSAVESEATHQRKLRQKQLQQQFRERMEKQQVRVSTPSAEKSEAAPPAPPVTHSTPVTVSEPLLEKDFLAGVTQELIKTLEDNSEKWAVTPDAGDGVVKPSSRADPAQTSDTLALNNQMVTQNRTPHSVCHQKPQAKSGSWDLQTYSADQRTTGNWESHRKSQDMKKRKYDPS
The depositor's hits bear a star; ! = not confirmed by another sample.

Results for Cc1cc(C)c2c(N)c3ccccc3nc2n1 ?
RAD54 inh: 100*; FN deposit inh: 1; Glyco luc inh: 123*

How did COc1ccc(S(=O)(=O)Nc2cc(Sc3ncn[nH]3)c(O)c3ccccc23)cc1 do in these assays?
NSD2 inh: 165*

Results for Cc1ccc(S(=O)(=O)Nc2ccc3c(c2)C(=O)N([C@H](C)CO)C[C@H](C)[C@@H](CN(C)CC2CCCCC2)OCCCC[C@@H](C)O3)cc1 ?
RAD54 inh: -1; MLL AF4-AF9 inh: 0; RAD52 anneal inh: 23

Results for O=C(c1cccc(S(=O)(=O)NCc2ccccc2)c1)N1CCN(c2ccccc2)CC1 ?
NSD2 inh: 1; RAD54 inh: -12; FN deposit inh: -11; MLL AF4-AF9 inh: 4; Glyco luc inh: 11; RAD52 anneal inh: -7

How did C[C@@H]1CN([C@@H](C)CO)C(=O)c2cc(NC(=O)CCC(F)(F)F)ccc2O[C@@H](C)CCCCO[C@H]1CN(C)C(=O)C1CCCCC1 do in these assays?
RAD54 inh: -18; MLL AF4-AF9 inh: -3; RAD52 anneal inh: 5

Results for COc1ccccc1NC(=O)N1CC[C@H]2[C@@H]1c1cc(C#Cc3ccc(F)cc3)ccc1N(C)[C@H]2CO ?
RAD54 inh: -2; FN deposit inh: -13; MLL AF4-AF9 inh: -5; RAD52 anneal inh: 74*

Results for C[C@H](CO)N1C[C@H](C)[C@@H](CN(C)CC2CC2)OCCCC[C@H](C)Oc2ccc(NC(=O)Nc3ccc4c(c3)OCO4)cc2C1=O ?
RAD54 inh: 8; FN deposit inh: -3; MLL AF4-AF9 inh: 29*; RAD52 anneal inh: 48

What do the screens show for `O=C(CCCCn1c(=O)c2ccccc2n(Cc2ccccc2)c1=O)NC1CCN(Cc2ccccc2)CC1`?
NSD2 inh: -4; RAD54 inh: -16; FN deposit inh: -8; MLL AF4-AF9 inh: 1; Glyco luc inh: -2; RAD52 anneal inh: -54

What do the screens show for `COc1ccc(CN(C)C[C@H]2OCCCC[C@@H](C)Oc3ccc(NC(=O)Nc4ccc5c(c4)OCO5)cc3C(=O)N([C@@H](C)CO)C[C@@H]2C)cc1`?
RAD54 inh: 4; FN deposit inh: 7; MLL AF4-AF9 inh: 28*; RAD52 anneal inh: 29

Results for COc1ccc2c3c(n(C)c2c1)[C@H](CO)NCC31CN(Cc2ccc(F)cc2)C1 ?
FN deposit inh: 12; MLL AF4-AF9 inh: 36*; RAD52 anneal inh: 62*

Results for COc1ccc(NC(=O)Nc2ccc3c(c2)C(=O)N([C@@H](C)CO)C[C@@H](C)[C@@H](CN(C)C(=O)NC(C)C)O3)cc1 ?
RAD54 inh: 6; FN deposit inh: 3; MLL AF4-AF9 inh: 4; RAD52 anneal inh: 7

Results for O=C(NC1CCC1)[C@H]1[C@H](CO)[C@H]2Cn3c(cccc3=O)[C@H]2N1CCc1ccccc1 ?
RAD54 inh: -4; MLL AF4-AF9 inh: 3; RAD52 anneal inh: -5

How did CCOc1ccccc1NC(=O)CN(c1cc(C)cc(C)c1)S(=O)(=O)c1c(C)noc1C do in these assays?
RAD54 inh: 11; FN deposit inh: 1; MLL AF4-AF9 inh: 2; Glyco luc inh: -3; RAD52 anneal inh: -23

What do the screens show for `O=C(Nc1ccccc1)N1CCCCN2[C@H](CO)[C@H](c3ccc(-c4ccccc4F)cc3)[C@@H]2C1`?
RAD54 inh: 12; MLL AF4-AF9 inh: -1; RAD52 anneal inh: -5

What do the screens show for `C[C@H](NC(=O)C[C@@H]1C[C@H]2c3cc(NC(=O)NC4CCCCC4)ccc3O[C@H]2[C@H](CO)O1)c1ccccc1`?
RAD54 inh: -8; MLL AF4-AF9 inh: 2; RAD52 anneal inh: -8

How did COc1ccccc1C(=O)N/C(=C/c1ccc(Br)cc1)C(=O)N1CCCC1 do in these assays?
NSD2 inh: 5; FN deposit inh: 32*; MLL AF4-AF9 inh: 3; Glyco luc inh: -3; RAD52 anneal inh: -11

What do the screens show for `Cc1ccccc1S(=O)(=O)N1CCCCN2[C@H](CO)[C@@H](c3ccc(-c4ccccc4)cc3)[C@H]2C1`?
RAD54 inh: 6; MLL AF4-AF9 inh: 0; RAD52 anneal inh: 70*

How did Cc1cc(=O)c2c(o1)C(=O)c1occc1C2=O do in these assays?
NSD2 inh: 139*; FN deposit inh: -4; MLL AF4-AF9 inh: -7; Glyco luc inh: 6; RAD52 anneal inh: -1

Assay outcomes as filed in PubChem.
